High-throughput results from PubChem.
Shown are actives, neighbours in structure and some others; about 2.3% of the full set was active somewhere.
TRPC4 block: blocks the mouse TRPC4 cation channel; Q9QUQ5; 300,000 compounds, 0.39% hits; HEK293 TRPC4beta/mu-opioid, DAMGO-evoked Fluo4 calcium flux; hits give low values; B-score at 10 µM;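 active = B-score over 3 SD under the library average, no early fluorescence shift, positive overall ratio signal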
Target sequence (Q9QUQ5 whole entry, looked up): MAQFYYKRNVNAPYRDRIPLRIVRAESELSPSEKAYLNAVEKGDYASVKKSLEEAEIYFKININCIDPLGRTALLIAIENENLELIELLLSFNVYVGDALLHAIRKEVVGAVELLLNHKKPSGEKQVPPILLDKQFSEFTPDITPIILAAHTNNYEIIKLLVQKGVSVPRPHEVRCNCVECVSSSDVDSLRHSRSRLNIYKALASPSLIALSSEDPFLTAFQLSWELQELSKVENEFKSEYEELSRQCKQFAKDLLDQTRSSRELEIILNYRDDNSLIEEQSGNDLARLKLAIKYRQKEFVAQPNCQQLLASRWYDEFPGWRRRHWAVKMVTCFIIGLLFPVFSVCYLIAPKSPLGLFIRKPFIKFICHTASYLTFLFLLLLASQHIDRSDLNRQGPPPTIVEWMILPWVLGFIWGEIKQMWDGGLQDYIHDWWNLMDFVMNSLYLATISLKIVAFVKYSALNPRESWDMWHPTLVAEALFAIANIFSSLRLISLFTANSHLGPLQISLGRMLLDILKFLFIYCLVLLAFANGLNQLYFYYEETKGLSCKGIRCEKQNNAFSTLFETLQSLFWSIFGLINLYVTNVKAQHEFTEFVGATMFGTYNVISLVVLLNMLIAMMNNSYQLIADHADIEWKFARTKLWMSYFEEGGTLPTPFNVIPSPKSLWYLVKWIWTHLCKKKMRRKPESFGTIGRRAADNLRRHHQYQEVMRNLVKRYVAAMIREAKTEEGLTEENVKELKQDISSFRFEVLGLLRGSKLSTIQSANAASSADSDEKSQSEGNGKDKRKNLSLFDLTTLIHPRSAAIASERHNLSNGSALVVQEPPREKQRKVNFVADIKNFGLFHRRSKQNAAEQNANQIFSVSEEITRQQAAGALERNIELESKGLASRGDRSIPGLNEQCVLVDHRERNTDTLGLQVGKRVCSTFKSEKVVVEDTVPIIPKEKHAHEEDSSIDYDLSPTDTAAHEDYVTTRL
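material = TRPC4beta/mu-opioid receptor HEK293 cell line | probe or stimulus = sequential submaximal and maximal DAMGO stimulation | compound dosing = one concentration per compound | measured by = Fluo4 Ca2+ flux fluorescence | evaluation = integrated fluorescence ratio relative to baseline, converted to per-well B score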
TRPC4 potent: allosterically enhances the mouse TRPC4 cation channel; Q9QUQ5; HEK293 TRPC4beta/mu-opioid, DAMGO EC20, Fluo-4 Ca2+ flux; hits give high values; B-score at 10 µM; 310,000 compounds, 0.42% hits; AID 2227;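 active = B-score of calcium response area above 5 SD of library B-scores, with initial fluorescence ratio within 5 SD of library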;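 note: B-score of integrated fluorescence ratio over time as area under calcium response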
TRPC6 act: activates the mouse TRPC6 cation channel; Q61143; HEK293-TRPC6 membrane potential dye fluorescence; hits give high values; B-score at 10 µM; 310,000 compounds, 0.13% hits; AID 2550;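 active = B-score of the integrated fluorescence ratio above library mean plus 3 SD, and starting fluorescence ratio within library mean plus 5 SD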;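 note: higher score means more depolarization so channel activation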
TRPC6 inh: inhibitors of mouse TRPC6 channel. Q61143. HEK293-TRPC6, membrane potential dye, ACh-evoked depolarization; hits give low values. B-score at 10 µM. 310,000 compounds, 1.1% hits;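 active = B-score under library mean minus 3 SD, initial fluorescence not abnormally high, positive integrated signal ratio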;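 note: B-score derived from integrated fluorescence ratio over the kinetic read; more negative B-score means stronger inhibition of depolarization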
FID counter: displaces DNA intercalator in HCV helicase counter-screen. DNA fluorescent intercalator displacement, fluorescence. inhibition, % at 7.9 µM. 290,000 compounds, 0.17% hits. AID 1845; in the data active = inhibition above about 37%;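 note: 0% = vehicle and 100% = reference compound; higher means more ethidium bromide displaced from hairpin DNA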
TRPC4 act: TRPC4 (mouse) channel activation; Q9QUQ5; HEK293 TRPC4beta/mu-opioid, Fluo4 calcium fluorescence; hits give high values; B-score at 10 µM; 310,000 compounds, 0.49% hits; AID 2237;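 active = B-score above 5 SD of library B-scores, and initial fluorescence ratio not above library mean plus 5 SD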;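 note: positive B-score marks a calcium rise read as TRPC4 activation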
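Test system: HEK293 cells stably co-expressing mouse TRPC4beta and mu-opioid receptor | Schedule: Fluo4 dye loading 45 min at room temperature, 110 s recording | Measured by: Kinetic Fluo4 calcium fluorescence, 5 s baseline at 1 Hz | Evaluation: B score of integrated ratio | Controls: Buffer (low) and maximal DAMGO (high)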
TRPC4 spec 2: mouse TRPC4 off-target activity of TRPC6 inhibitors, second screen. shares compounds with TRPC6 inh. HEK293 TRPC4/MOR, membrane potential dye fluorescence; channel activated by saturating DAMGO dose. inhibition, % at 10 µM. 920 compounds, 42% hits. AID 2776;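 active = compounds whose fluorescence signal differed from control wells by over 3 SD, either direction, in both duplicate plates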
TRPC4 spec: mouse TRPC4 off-target activity of TRPC6 inhibitors; activity change, negative = inhibition, % at 10 µM; HEK293 TRPC4/mu-opioid, membrane potential fluorescence; shares compounds with TRPC6 inh; AID 2777; 920 compounds, 61% hits;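 active = rise or fall in signal beyond 3 SD of buffer-only wells in both replicate plates, either sign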;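 note: integrated kinetic ratio of fluorescence range over baseline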
HEK293 MPD ctr 2-1: second counter-screen for TRPC6 inhibitors: parental HEK293 cells | shares compounds with TRPC6 inh | parental HEK293 membrane potential dye fluorescence; maximal acetylcholine challenge after compound addition | signal change vs control, % at 10 µM | 920 compounds, 31% hits | AID 2779;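 active = membrane potential signal moving either way by over 3 SD of the maximum-effect control, in both duplicate plates, meaning non-specific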
HEK293 MPD ctr-1: parental HEK293 nonspecific activity of TRPC6 inhibitors; shares compounds with TRPC6 inh; parental HEK293 membrane potential dye fluorescence; membrane potential signal change, % at 10 µM; 920 compounds, 60% hits; AID 2780;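 active = membrane potential signal shifting up or down by more than 3 SD of buffer-only wells, on both duplicate plates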
HEK293 MPD ctr-2: counter-screen for TRPC6 modulators: effect in parental HEK293 cells; membrane potential signal change, % at 10 µM; membrane potential dye fluorescence; 2,400 compounds, 51% hits; shares compounds with TRPC6 inh; AID 488924;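 active = membrane potential signal moves up or down beyond 5 SD from buffer-only wells, on both duplicate plates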
HEK293 MPD ctr 2-2: second check of TRPC6 modulator effects in parental HEK293 cells | shares compounds with TRPC6 inh | membrane potential dye fluorescence; after compound, maximal acetylcholine stimulation | inhibition, % at 10 µM | 2,400 compounds, 14% hits | AID 488926;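 active = membrane potential signal drops by more than 5 SD from the mean control signal, in both duplicate plates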;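 note: plate controls were acetylcholine ECmax control wells for no effect and buffer only wells for full effect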
TRPC4/MOR mod: tests whether TRPC6 modulators also affect mouse TRPC4; 2,400 compounds, 69% hits; AID 488927; HEK293 TRPC4/mu-opioid, membrane potential fluorescence; shares compounds with TRPC6 inh; percent change from control (negative = decrease, positive = increase), % at 10 µM;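 active = membrane potential signal moved up or down beyond 5 SD of buffer control wells, in both duplicate plates, actives on both sides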;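 note: plate controls were assay buffer wells for no effect and DAMGO maximal-effect wells for full effect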
TRPC4/MOR inh 2: second selectivity test of TRPC6 modulators against mouse TRPC4; shares compounds with TRPC6 inh; HEK293 TRPC4/mu-opioid, membrane potential dye fluorescence; stimulated with maximal-effect DAMGO; inhibition, % at 10 µM; 2,400 compounds, 55% hits;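 active = drop in membrane potential signal beyond 5 SD of the control wells in both duplicate plates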;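 note: TRPC4 counter screen for TRPC6 hits run under conditions tuned for TRPC6 not TRPC4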
TRPC6 inh conf: confirmation of mouse TRPC6 inhibitors; HEK293-TRPC6, membrane potential dye, ACh-evoked depolarization; inhibition, % at 10 µM; 3,300 compounds, 43% hits; shares compounds with TRPC6 inh;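 active = fluorescence ratio falls more than 5 SD below the full-stimulation control mean, in both duplicate runs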;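 note: integrated fluorescence ratio of peak minus minimum over baseline after agonist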
TRPC6 act confirm: mouse TRPC6 activator confirmation; 2,800 compounds, 11% hits; HEK293-TRPC6 membrane potential dye fluorescence, FDSS; shares compounds with TRPC6 inh; activation, % at 10 µM; AID 488961;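 active = ratio signal rise beyond 5 SD above unstimulated control wells' mean, seen in both duplicate runs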;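 note: plate controls were buffer EC0 wells for no effect and acetylcholine ECmax response for full effect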
An asterisk follows results filed as active; i = inactive; . = no result shown.

SMILES	TRPC4 block	TRPC4 potent	TRPC6 act	TRPC6 inh	FID counter	TRPC4 act	HEK293 MPD ctr-2	HEK293 MPD ctr 2-2	TRPC4/MOR mod	TRPC4/MOR inh 2	TRPC6 inh conf	TRPC6 act confirm	others
CC(Sc1nc2ccccc2c(=O)n1CCc1ccc(S(N)(=O)=O)cc1)C(=O)NC(N)=O (configuration not stated)	i	i	i	i	-20.6	i	.	.	.	.	.	.
Cc1ccnc(SCC(=O)Nc2sccc2C#N)n1	i	i	i	i	-3.5	i	.	.	.	.	.	.
O=C(CN1C(=O)COc2ccccc21)NCCCN1CCCC1	i	i	i	i	-11.3	i	.	.	.	.	.	.
COc1cc2c(cc1O)CC[n+]1cc3c(OC)c(OC)ccc3cc1-2	i	i	i	-7.41*	4.0	i	.	.	.	.	i	i	TRPC4 spec 2=i;TRPC4 spec=-9.5%*;HEK293 MPD ctr 2-1=-66.5%*;HEK293 MPD ctr-1=i
Cc1cccc(NS(=O)(=O)c2ccc(Oc3ccccc3)cc2)n1	i	i	i	-6.34*	-17.0	i	i	i	8.5%*	i	i	i
O=C(/C=C1\NCC2c3ccccc3CCN2C1=O)c1ccccc1 (configuration not stated)	i	i	i	-6.07*	-6.4	i	171.0%*	i	13.5%*	i	72.0%*	.
COc1ccc2nc(NC(=O)C3CCN(C(=O)c4ccco4)CC3)sc2c1	i	i	i	i	-25.3	i	.	.	.	.	.	.
COc1ccc(CNC(=O)C(=O)NCC2OCCN2S(=O)(=O)c2ccc(F)cc2)cc1 (configuration not stated)	i	i	i	i	-34.7	i	.	.	.	.	.	.
COc1ccc(C)cc1N=Nc1ccc(O)c2ncccc12	i	i	i	-5.07*	-9.8	i	-135.0%*	i	-33.5%*	73.0%*	i	i
O=C(NCCN1CCOCC1)c1cccc(S(=O)(=O)N(Cc2ccccc2)c2ccccc2)c1	i	i	i	i	.	i	.	.	.	.	.	.
CC(C)(C)c1cc(S(=O)(=O)CCc2ccncc2)cc(C(C)(C)C)c1F	i	i	i	i	-29.4	i	.	.	.	.	.	.
Cc1nnc(-c2ccccc2)c(=O)n1/N=C/c1c(O)ccc2ccccc12	i	i	i	-7.35*	-13.8	i	.	.	.	.	80.5%*	.	TRPC4 spec 2=68.0%*;TRPC4 spec=23.1%*;HEK293 MPD ctr 2-1=-242.0%*;HEK293 MPD ctr-1=8.7%*
CCCCn1c(-c2ccc([N+](=O)[O-])cc2)n[nH]c1=S	i	i	i	-14.8*	-4.8	i	.	.	.	.	84.6%*	i	TRPC4 spec 2=i;TRPC4 spec=i;HEK293 MPD ctr 2-1=-17.5%*;HEK293 MPD ctr-1=i
Cc1ccc(SC(=O)c2c([N+](=O)[O-])c(C)nn2C)cc1	i	i	i	-7.16*	-0.8	i	.	.	.	.	76.0%*	i	TRPC4 spec 2=i;TRPC4 spec=i;HEK293 MPD ctr 2-1=-5.5%*;HEK293 MPD ctr-1=i
Cc1ccc2ccc3cccnc3c2n1	i	i	i	-5.75*	-4.8	i	-247.5%*	i	-35.5%*	i	44.5%*	i
CCC(C(=O)NC1CCCCC1)n1c(SCc2cccc(F)c2)nc2ccncc21 (configuration not stated)	i	i	i	-5.06*	-4.4	i	i	i	i	i	i	i
O=C(Nc1ccccc1-c1ccccc1)NC1CC2CCCC(C1)N2Cc1ccc(F)cc1 (configuration not stated)	i	i	i	-8*	22.8	i	.	.	.	.	51.0%*	i	TRPC4 spec 2=51.0%*;TRPC4 spec=4.8%*;HEK293 MPD ctr 2-1=i;HEK293 MPD ctr-1=4.0%*
Cc1cccc(NC(=O)CNC(=O)c2ccc(-n3cncn3)c([N+](=O)[O-])c2)c1C	i	i	i	i	.	i	.	.	.	.	.	.
CCn1cc(C(=O)NCCCN2CCCC2)c(=O)c2cc(S(=O)(=O)N3CCc4ccccc4C3)ccc21	i	i	i	i	14.1	i	.	.	.	.	.	.
CCOc1ccc(CNC(=O)Nc2ccccc2)cc1	i	i	i	i	-4.9	i	.	.	.	.	.	.
CCOC(=O)COc1ccc(S(=O)(=O)Nc2ccc(C)cc2)cc1	.	i	i	i	-18.9	i	.	.	.	.	.	.
Cc1cccc(NC(=O)COc2ccc(/C=C\c3[nH]c(=O)[nH]c(=O)c3[N+](=O)[O-])cc2)c1	i	i	13.6*	i	-7.9	i	i	i	i	i	i	i
CC(=O)Nc1ccc(N/C(N)=N/c2nc(C)cc(C)n2)cc1	i	i	i	i	-2.0	i	.	.	.	.	.	.
CCCN1C(=O)/C(=C/c2ccc(OCC(=O)OCC)cc2)NC1=S	i	i	i	i	-14.4	i	.	.	.	.	.	.
O=C(c1ccc(Cn2cc(Cl)cn2)o1)N1CCN(Cc2ccc3c(c2)OCO3)CC1	i	i	i	-5.65*	-21.7	i	98.0%*	i	18.5%*	i	40.0%*	.
NCCc1ccc(O)c(O)c1	i	i	i	-5.26*	0.5	i	i	i	i	i	i	i
Cn1c(CNc2ccc(Cl)cc2)nc2ccccc21	i	i	i	i	-3.0	i	.	.	.	.	.	.
